Screens from PubChem.
Only a selection was taken, and hits are over-represented in it overall.
Fibroblast inh = blocks proliferation of human lung fibroblasts; LL 47 human lung fibroblast viability, ATP luminescence; hits give low values; viability, % at 10 µM; actives 1.1% (n = 85,000); AID 719;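 active = viability at or below 50% in the single dose screen; inactive = viability above 50%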;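 note: compound exposure lasted 72 h before the ATP readout; 100% = median luminescence of untreated cell-only wells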
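Test system: LL 47 human lung fibroblasts / Quantity: 1,150 cells in each well / Medium: IMEM growth medium with 15% fetal bovine serum / Incubation: 72 h compound exposure at 37 °C after overnight plating / Detection: CellTiter-Glo luminescence measuring cellular ATP / Read-out: % viability versus median cells-only luminescence / Benchmarks: cell-only wells, no compound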
HCT116 bCat-KO = beta-catenin-lacking colon tumor cell growth suppression; HCT116 beta-catenin knockout viability, CellTiter-Glo, 60 h; hits give low values; viability, % at 10 µM; actives 1.5% (n = 140,000);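 active = viability at or under a set limit, the compound median less 4 SD, cut at about 6% in these data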;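 note: 0% = Hyamine 1622 control at 20 µM and 100% = untreated cell control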
H69AR growth 86K = blocks growth of human H69AR lung tumor cells | H69AR lung tumor viability, ATP luminescence, 72 h; hits give low values | viability, % at 10 µM | actives 6% (n = 85,000) | AID 598;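 active = viability at or below 40%; inactive = viability above 40%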;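 note: multidrug resistant small cell line overexpressing MRP-1 efflux transporter; 100% = mean luminescence of untreated control wells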
HUVEC inhibit = blocks proliferation of human endothelial cells; HUVEC proliferation, CellTiter-Glo luminescence, 72 h; hits give low values; viability, % at 10 µM (by protocol); actives 1.1% (n = 86,000); AID 648;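 active = viability at or below 30%; inactive = viability above 30%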;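 note: 100% = median luminescence of DMSO-only cell control wells on each plate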
HCT116 PTEN-null = growth suppressors of cells with PTEN tumor suppressor deletion; HCT116 PTEN-null viability, CellTiter-Glo, 60 h; hits give low values; viability, % at 10 µM; actives 1.2% (n = 140,000);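 active = viability at or below a set limit, 4 SD under the median of all tested compounds, cut at about 3.7% in these data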;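 note: PTEN knockout HCT116 line with beta catenin targeted HCT116 as companion control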
* marks the source's active call; other numbers are inactive results; x = no result given.

SMILES	Fibroblast inh	HCT116 bCat-KO	H69AR growth 86K	HUVEC inhibit	HCT116 PTEN-null
O=C(Nc1nc(-c2cc(Cl)sc2Cl)cs1)c1ccc(Br)s1	x	18	x	x	4
O=[N+]([O-])c1ccccc1CNC(Cc1ccccc1)c1ccccc1 (stereo not drawn)	91	60	71	103	73
Cc1ccc(NC(=O)c2cc(-n3cnnc3)ccc2Cl)cc1	100	87	97	95	85
COc1cccc(CC(NC(C)=O)C(=O)NC2CCN(S(=O)(=O)c3ccc4ccccc4c3)CC2)c1 (stereo not drawn)	97	88	105	103	87
O=C1Nc2ccccc2/C1=C/C(=O)c1cccs1	34*	2.0*	0.7*	68	1.6*
Cc1ccc(-c2c(C#N)c(N)nc3c2CCCCC3)cc1	97	94	94	95	100
COc1cc(C2C(C#N)=C(N)Oc3cc(O)ccc32)cc(OC)c1OC (stereo not drawn)	47*	18	27*	54	17
Cn1cc(C(=O)NCCN2CCN(c3cccc(Cl)c3)CC2)c2c3ccccc3n(C)c2c1=O	91	15	16*	58	54
Cc1ccc(C(=O)c2ccccc2C(=O)OCC(=O)Nc2cccc([N+](=O)[O-])c2)cc1	x	71	x	x	73
Cc1oc(-c2ccccc2F)nc1CN1CCC(C(=O)NCc2ccco2)CC1	101	78	38*	101	89
COC(=O)c1nc(NC2=NCCCCC2)n[nH]1	x	114	39*	94	107
Cc1ccccc1CSc1n[nH]c(NS(=O)(=O)c2ccccc2)n1	x	88	x	x	86
O=C(Nc1ccc(Cl)cc1C(=O)NCCN1CCOCC1)c1ccc(Cl)cc1Cl	92	91	38*	77	107
CC(=O)c1c(C(C)=O)c(C)n(C2CCCCC2)c1C	94	100	98	98	102
Cc1nc2cc(N3CCCCC3)c(NC(=O)c3cccnc3)cc2c(=O)n1Cc1ccccc1	38*	103	33*	72	102
COc1ccc(-c2c[n+]3c(n2-c2ccccc2)CCCCC3)cc1	x	31	x	x	43
COc1ccc2nc(N=Nc3c(O)ccc4ccccc34)sc2c1	x	5.3*	x	x	7
O=C(CC(SCc1ccco1)c1ccc(O)cc1)c1cccs1 (stereo not drawn)	86	11	13*	74	20
CCOc1ccc(NC(=O)C/C(N)=N/O)cc1	95	92	95	94	97
NC(=S)N/N=C/c1ccc(-c2ccc(Cl)c(Cl)c2)o1	81	53	51	69	56
CCOc1ccc(-c2nnn(CC(=O)Nc3cc(OC)ccc3OC)n2)cc1OCC	94	108	97	62	94
O=C1CC(c2ccccc2)CC2=C1CN(C1CCCCC1)CN2 (stereo not drawn)	70	29	23*	71	32
CCOCCCNC(=O)C(c1ccc(C)cc1)N(Cc1cccs1)C(=O)CNC(C)=O (stereo not drawn)	x	96	x	x	103
O=C(Oc1ccc(Cl)c2cccnc12)c1ccco1	4.2*	5.3*	1.3*	32	6
FC(F)(F)c1nnc(-c2ccccc2)nc1Sc1ccc(Cl)cc1	x	87	x	x	84
SMILES	Fibroblast inh	HCT116 bCat-KO	H69AR growth 86K	HUVEC inhibit	HCT116 PTEN-null
Cc1[nH]nc(N=CC2=C(O)CC(C)(C)CC2=O)c1-c1ccc(Cl)cc1	92	91	31*	106	94
COc1ccc(NC(=O)C2CCCN2S(=O)(=O)c2cccc3cccnc23)c(OC)c1 (stereo not drawn)	89	87	101	107	85
COc1ccc(C(=S)Nc2ccc(C)cc2)cc1	x	83	x	x	105
Nc1nonc1C(=O)NCCNS(=O)(=O)c1ccc(Br)cc1	x	57	x	x	56
O=C(Cc1cccs1)Nc1ccc(Cl)cc1	100	88	99	99	87
Cc1ccc(-c2nn3c(C)nnc3s2)cc1NC(=O)CSc1ccc(Cl)cc1	80	99	93	29*	96
COc1ccc(CNC(=O)COC(=O)CCC2CCCCC2)cc1	x	99	x	x	106
Cc1c(C(=O)N2CCc3ccccc3C2)sc2nc(-c3ccccc3)cn12	102	89	68	87	93
FC(F)(F)c1nc(-c2cccs2)ncc1-c1nnnn1-c1ccc(Cl)cc1	x	31	x	x	30
Fc1ccc(-c2cc3nc(-c4ccccc4)cc(N4CCN(CCN5CCOCC5)CC4)n3n2)cc1	57	1.7*	26*	32	1.6*
CCCCCCCCC[n+]1cccc2c3ccccc3ccc21	x	1.2*	x	x	1.2*
CC12CN3CC(C)(CN(C1)C31C(=O)N(Cc3ccccc3)c3ccccc31)C2=O (stereo not drawn)	92	x	86	88	x
Cc1cc(N/N=C/c2ccc(O)c(C)c2O)nc(-c2ccccc2O)n1	x	1.7*	x	x	1.8*
COc1ccc(CN(C)C2CCCCC2)cc1	102	100	86	102	91
Cc1ccc(-c2nn(-c3ccccc3)cc2/C=N/NC(=O)CSc2nnc(C)n2-c2ccccc2)cc1	x	3.6*	x	x	3.4*
COc1ccc(Cn2c(C)c(C)c(C#N)c2NC(=O)Nc2ccc(Cl)cc2)cc1	74	97	35*	63	100
CC(=O)c1cccc(NC(=S)NCCCCc2ccccc2)c1	x	80	x	x	80
CCOC(=O)c1c(C)[nH]c(C(=O)CSc2nnc(-c3ccncc3)n2CC)c1C	x	99	x	x	102
O=C(COC(=O)C1CCN(S(=O)(=O)c2ccccc2)CC1)NC(=O)c1ccc(OC(F)F)cc1	x	97	x	x	108
COc1ccc(C2C(C(=O)c3ccccc3)=C(C)Nc3nc4ccccc4n32)cc1OC (stereo not drawn)	x	90	x	x	84
CC(=O)NS(=O)(=O)c1ccc(NC(=O)CN2C(=O)C3C4C=CC(C4)C3C2=O)cc1 (stereo not drawn)	x	91	x	x	98
CCOC(=O)Cn1c2ccccc2c2nc3ccccc3nc21	96	21	6.1*	107	44
COc1ccc(CCNC(=O)c2ccc(NS(=O)(=O)c3c(C)noc3C)cc2)cc1OC	x	99	x	x	100
CCOc1cc(/C=C\[N+](=O)[O-])ccc1OCC(=O)Nc1ccccc1C	x	2.1*	x	x	1.9*
CSc1cccc(NC(=O)Nc2ccc(Cl)cc2)c1	94	62	86	97	63
O=C(Cc1ccccc1)Nc1ccccc1Oc1ccccc1	x	80	x	x	90
COc1ccc(NC(=O)CSc2ccc3c4c(cccc24)C(=O)c2ccccc2-3)cc1	x	6	x	x	3.4*
COc1ccc(N(C(=O)CCl)C(C(=O)NCCc2ccccc2)c2cccs2)cc1 (stereo not drawn)	x	1.6*	x	x	0.7*
Cc1ccc(S(=O)(=O)Nc2ccc(-c3csc(-c4ccccc4)n3)cc2)cc1	x	2.7*	x	x	2.4*
CCCC(=Nc1ccc(N)cc1)C1=C(O)C(C(=O)OC)C(C)(C)CC1=O (stereo not drawn)	100	104	20*	88	96
